Results reported in ChEMBL document CHEMBL4725492, “Dioxane-Linked Amide Derivatives as Novel Bacterial Topoisomerase Inhibitors against Gram-Positive Staphylococcus aureus” (ACS Med Chem Lett, 2020).
In brackets after ≈: the same amount, converted by molar mass. Activity calls are given as the source filed them. No cut-off for these calls is given here.

Legend:
[1] = test system: Staphylococcus aureus; assay: Antibacterial activity against Staphylococcus aureus USA300 by CLSI based agar dilution method; format: functional
[2] = Growth inhibition of human K/VP.5 cells incubated for 48 hrs by sulforhodamine B assay; format: functional
[3] = target: Voltage-gated inwardly rectifying potassium channel KCNH2 (Homo sapiens, UniProt Q12809); assay: Inhibition of human ERG; conditions: human
[4] = target: Topoisomerase IV (Staphylococcus aureus, UniProt P0C1S7+P0C1U9); assay: (§1) Inhibition of Staphylococcus aureus topoisomerase-4 assessed as reduction in decatenation of kinetoplast DNA agarose gel electrophoresis method; format: protein-complex assay
[5] = test system: K562; assay: Growth inhibition of human K562 cells incubated for 48 hrs by sulforhodamine B assay; format: functional
[6] = test system: Staphylococcus aureus; assay: Antibacterial activity against Staphylococcus aureus 3527 by CLSI based agar dilution method; format: functional
[7] = test system: Staphylococcus aureus; assay: Antibacterial activity against Staphylococcus aureus ATCC 29213 by CLSI based agar dilution method; format: functional
[8] = target: DNA gyrase (Staphylococcus aureus, UniProt P0A0K8+P20831); assay: Inhibition of Staphylococcus aureus DNA gyrase using relaxed pBR322 as substrate by gel electrophoresis; format: protein-complex assay
[9] = test system: Staphylococcus aureus; assay: Antibacterial activity against Staphylococcus aureus D83N by CLSI based agar dilution method; format: functional
[10] = target: T1, DNA gyrase (Staphylococcus aureus) (UniProt P0A0K8+P20831); assay: Inhibition of Staphylococcus aureus DNA gyrase assessed as double-strand break at 20 uM using relaxed pBR322 as substrate by ethidium bromide-based gel electrophoresis; format: protein-complex assay
In short: (§2)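 S. aureus gyrase-mediated DNA cleavage: compound was incubated with enzyme and DNA, and products were resolved on an ethidium-stained gel into negatively supercoiled, nicked (single-strand break) and linear (double-strand break) forms. Lane fluorescence was corrected for differential band emission. Percent of each form was calculated, and enzyme-only cleavage was subtracted. Concentrations spanned 0.1 nM–200 μM, with a 20 μM single-point screen. Results are mean ± SD or range.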

[11] = target: DNA topoisomerase 2-alpha (Homo sapiens, UniProt P11388); assay: Inhibition of human topoisomerase 2alpha
In short: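 Human topoisomerase IIα decatenation activity was tested at a single concentration of 100 μM and reported as percent inhibition.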

[12] = target: T1, DNA gyrase (Staphylococcus aureus); assay: Inhibition of Staphylococcus aureus DNA gyrase assessed as single-strand break at 20 uM using relaxed pBR322 as substrate by ethidium bromide-based gel electrophoresis; format: protein-complex assay; in short: as §2
[13] = target: Topoisomerase IV (Staphylococcus aureus, UniProt P0C1U9+P0C1S7); assay: as §1; format: protein-complex assay

SMILES	MIC [1] [µg/mL]	INH [2] [µM]	INH [3] [µM]	IC50 [4] [nM]	INH [5] [µM]	MIC [6] [µg/mL]	MIC [7] [µg/mL]	IC50 [8] [nM]	MIC [9] [µg/mL]	inhibition [10]	inhibition (INH) [11]	inhibition [12]	IC50 [13]
COc1ccc2nccc(CC[C@H]3OC[C@H](NC(=O)c4ccc5c(n4)NC(=O)CO5)CO3)c2c1	0.125 (≈ 0.269 µM)	>200	> 12	190	>200	0.125 (≈ 0.269 µM)	0.125 (≈ 0.269 µM)	40	> 64				
COc1ccc2nccc(CC[C@H]3OC[C@H](NC(=O)[C@H]4CC[C@H](N)CC4)CO3)c2c1	> 64					> 64	> 64		> 64				
COc1ccc2nccc(CC[C@H]3OC[C@H](NC(=O)c4ccc(C(C)(C)C)cc4)CO3)c2c1	1 (≈ 2.23 µM)	8.8	5.2	> 200000	8.4	1 (≈ 2.23 µM)	0.25 (≈ 0.557 µM)	1300	2 (≈ 4.46 µM)	inactive	Not Active	Active	
COc1ccc2nccc(CC[C@H]3OC[C@H](NC(=O)c4ccc(C#N)cc4)CO3)c2c1	> 8						> 8						
COc1ccc2nccc(CC[C@H]3OC[C@H](NC(=O)c4ccccc4)CO3)c2c1	8 (≈ 20.4 µM)					4 (≈ 10.2 µM)	8 (≈ 20.4 µM)		> 256				
COc1ccc2nccc(CC[C@H]3OC[C@H](NC(=O)c4ccc(OC(F)(F)F)cc4)CO3)c2c1	1 (≈ 2.1 µM)	9	> 10		11	2 (≈ 4.2 µM)	0.5 (≈ 1.05 µM)	1400	> 32	inactive	Not Active	Active	Not Active
COc1ccc2nccc(CC[C@H]3OC[C@H](NC(=O)CC4CCCCC4)CO3)c2c1	> 64					> 64	> 64		> 64				
COc1ccc2nccc(CC[C@H]3OC[C@H](NC(=O)c4ccc(Cl)c(Cl)c4)CO3)c2c1	0.125 (≈ 0.271 µM)			> 200000		0.5 (≈ 1.08 µM)	0.125 (≈ 0.271 µM)	590	> 32	inactive		Active	
COc1ccc2nccc(CC[C@H]3OC[C@H](NC(=O)c4ccc5c(c4)NC(=O)CO5)CO3)c2c1	0.25 (≈ 0.539 µM)	>200		890	>200	0.5 (≈ 1.08 µM)	0.25 (≈ 0.539 µM)	60	> 64				
COc1ccc2nccc(CC[C@H]3OC[C@H](NC(=O)[C@H]4CC[C@H](C)CC4)CO3)c2c1	8 (≈ 19.4 µM)					8 (≈ 19.4 µM)	4 (≈ 9.7 µM)		> 32				
COc1ccc2nccc(CC[C@H]3OC[C@H](NC(=O)C4CCNCC4)CO3)c2c1	> 64					> 64	> 64		> 64				
COc1ccc2nccc(CC[C@H]3OC[C@H](NC(=O)c4cccnc4)CO3)c2c1	128 (≈ 325 µM)					128 (≈ 325 µM)	256 (≈ 651 µM)		128 (≈ 325 µM)				
COc1ccc2nccc(CC[C@H]3OC[C@H](NC(=O)c4ccc(C(F)(F)F)cc4)CO3)c2c1	≤ 0.5	8.9	> 30	> 200000	6.8	≤ 0.5	0.25 (≈ 0.543 µM)	1100	> 64	inactive	Not Active	Active	
COc1ccc2nccc(CC[C@H]3OC[C@H](NC(=O)c4ccccn4)CO3)c2c1	> 256					> 256	> 256		> 256				
COc1ccc2nccc(CC[C@H]3OC[C@H](NC(=O)[C@H]4CC[C@@H](N)CC4)CO3)c2c1	> 64					> 64	> 64		> 64				
COc1ccc2nccc(CC[C@H]3OC[C@H](NC(=O)[C@H]4CC[C@H](O)CC4)CO3)c2c1	> 64					> 64	> 64		> 64				
COc1ccc2nccc(CC[C@H]3OC[C@H](NC(=O)C4COc5ccccc5O4)CO3)c2c1 (some centres not stated)	> 64					> 64	> 64		> 64				
COc1ccc2nccc(CC[C@H]3OC[C@H](NC(=O)c4ccc(F)cc4)CO3)c2c1	> 256					> 256	> 256		> 256				
COc1ccc2nccc(CC[C@H]3OC[C@H](NC(=O)c4cccc(Cl)c4)CO3)c2c1	1 (≈ 2.34 µM)	50	> 3		<200	1 (≈ 2.34 µM)	2 (≈ 4.68 µM)	320	> 32	inactive		Active	Not Active
COc1ccc2nccc(CC[C@H]3OC[C@H](NC(=O)C4Cc5ccccc5CO4)CO3)c2c1 (some centres not stated)	> 64					> 64	> 64		> 64				
COc1ccc2nccc(CC[C@H]3OC[C@H](NC(=O)C4CCCCC4)CO3)c2c1	8 (≈ 20.1 µM)					8 (≈ 20.1 µM)	8 (≈ 20.1 µM)		32 (≈ 80.3 µM)				
COc1ccc2nccc(CC[C@H]3OC[C@H](NC(=O)[C@H]4CC[C@@H](O)CC4)CO3)c2c1	> 64					> 64	> 64		> 64				
COc1ccc2nccc(CC[C@H]3OC[C@H](NC(=O)C4COc5ccccc5C4)CO3)c2c1 (some centres not stated)	> 64					> 64	> 64		> 64				
COc1ccc2nccc(CC[C@H]3OC[C@H](NC(=O)C4CCN(C)CC4)CO3)c2c1	> 64					> 64	> 64		> 64				
COc1ccc2nccc(CC[C@H]3OC[C@H](NC(=O)c4ccc5c(n4)NC(=O)CS5)CO3)c2c1	0.03 (≈ 0.0624 µM)	>200	> 3	300	>200	0.03 (≈ 0.0624 µM)	0.06 (≈ 0.125 µM)	170	> 64				
COc1ccc2nccc(CC[C@H]3OC[C@H](NC(=O)c4ccccc4Cl)CO3)c2c1	> 256					> 256	256 (≈ 600 µM)		> 256				
COc1ccc2nccc(CC[C@H]3OC[C@H](NC(=O)C4(C)CCCCC4)CO3)c2c1	> 64					> 64	> 64		> 64				
COc1ccc(C(=O)N[C@H]2CO[C@H](CCc3ccnc4ccc(OC)cc34)OC2)cc1	8 (≈ 18.9 µM)			106000		16 (≈ 37.9 µM)	4 (≈ 9.47 µM)	3900	32 (≈ 75.7 µM)		Not Active		
